Activity calls are given as the source filed them. The rule behind the calls is not given here.
Legend:
Mus musculus [1] = assay: Ex vivo inhibition of mouse brain lipid autoxidation after 1 hr by 20 umol/kg subcutaneous administration; assay type: functional; conditions: sc
In short: (§1)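 Male CD1 mice (30 g, five per group) were given 20 μmol/kg sc or saline and killed 1 h later. Brains were frozen in liquid N2, stored at -80 °C, then homogenized 1/19 w/v in ice-cold water. Homogenate (10 mg tissue) was incubated in 20 mM KH2PO4 pH 7.3 with 0.14 M KCl (final) at 37 °C for 30 min. Unincubated samples gave basal TBARS.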

Mus musculus [2] = assay: Mouse brain drug concentration after 1 hr of 20 umol/kg subcutaneous administration; assay type: functional, organism-based
In short: (§2)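 Mouse brain homogenates taken 1 h after 20 μmol/kg sc were diluted in methanol containing 2% ascorbic acid and centrifuged. Supernatant was run on a C8 column with isocratic 0.1 M phosphate/50–75% methanol. Detection was electrochemical at 0.6 V. Results are nmol/g, mean ± SD, five mice per group.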

[3] = Superoxyl radical (O2) scavenging reaction rate constant in competition with nitro-blue tetrazolium of superoxyl radicals formed by xanthine oxidase in the presence of xanthine; assay type: functional
Rattus norvegicus [4] = species on record: Rattus norvegicus; assay: In vitro inhibition of lipid autoxidation (TBARS formation) of rat brain homogenate; assay type: functional
In short: (§3)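 Rat brain homogenate was incubated at 37 °C for 30 min, and TBARS formation was measured. The value is the concentration giving 50% inhibition, as mean ± SD with the number of experiments given.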

Mus musculus [5] = species on record: Mus musculus; assay: Percentage number of paraparetic mice 1 hr after concussive head injury; assay type: functional
In short: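 Mice were dosed 12 mg/kg sc 30 min before concussive head injury, a blow of measured severity. At 1 h a blinded string test counted mice unable to raise their hind limbs onto a horizontal string as paraparetic. Groups had 20–25 mice and were compared with saline by χ-square.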

Rattus norvegicus [6] = species on record: Rattus norvegicus; assay: In vitro lipid autoxidation (TBARS formation) in rat brain homogenate; no inhibition; assay type: functional; in short: as §3
[7] = O2 scavenging reaction rate constant for competition with nitro-blue tetrazolium of superoxyl radicals formed by xanthine oxidase in the presence of xanthine;No reaction; assay type: functional
Mus musculus [8] = assay: […] fter 1 hr by 20 umol/kg subcutaneous administration; assay type: functional, organism-based; in short: as §2
Mus musculus [9] = assay: Ex vivo inhibition of mouse brain lipid autoxidation after 1 hr by 1 umol/kg subcutaneous administration; assay type: functional; conditions: sc
Mus musculus [10] = assay: Ex vivo inhibition of mouse brain lipid autoxidation after 1 hr by 20 umol/kg subcutaneous administration; no inhibition; assay type: functional, organism-based; in short: as §1

| Structure (SMILES) | inhibition in vivo at 20 µmol/kg (Mus musculus [1]) [%] | Rate constant [3] [M⁻¹ s⁻¹] | IC50 (Rattus norvegicus [4]; Rattus norvegicus, Brain) [nM] | other results |
| --- | --- | --- | --- | --- |
| Cc1c(C)c2c(c(C)c1O)C(CN1CCN(Cc3ccccc3)CC1)C(C)(C)O2 (stereo not drawn) | 24 | 20000 | 300 | Concentration (Mus musculus [2]): 1.6 nM/g |
| Cc1c(C)c2c(c(C)c1O)CCC(C)(CC[N+](C)(C)C)O2.Cc1ccc(S(=O)(=O)[O-])cc1 (stereo not drawn) |  | 24000 | 2000 | Paraparetic mice (Mus musculus [5]): 40% |
| Cc1c(C)c2c(c(C)c1O)C(CN1CCN(CCO)CC1)C(C)(C)O2 (stereo not drawn) | 57 | 90000 | 500 | Concentration (Mus musculus [2]): 6.5 nM/g; Paraparetic mice (Mus musculus [5]): 40% |
| Cc1c(C)c2c(c(C)c1O)C(CO)C(C)(C)O2 (stereo not drawn) |  | 140000 | 2600 |  |
| Cc1c(C)c2c(c(C)c1O)C(C(=O)N1CCN(CCO)CC1)C(C)(C)O2 (stereo not drawn) |  | 43000 | 19000 |  |
| CC(=O)OCCN1CCN(CC2c3c(C)c(OC(C)=O)c(C)c(C)c3OC2(C)C)CC1 (stereo not drawn) | 35 |  |  | IC50 (Rattus norvegicus [6]): Not Active; Rate constant [7]: inactive; Concentration (Mus musculus [8]): 5.7 nM/g |
| Cc1c(C)c2c(c(C)c1O)C(C(=O)OCCN1CCN(C)CC1)C(C)(C)O2 (stereo not drawn) | 10 |  | 3900 |  |
| Cc1c(C)c2c(c(C)c1O)CC[C@@](C)(CCC[C@H](C)CCC[C@H](C)CCCC(C)C)O2 [ALPHA-TOCOPHEROL] |  |  | 14000 |  |
| Cc1c(C)c2c(c(C)c1O)C(CN1CCN(c3ncccn3)CC1)C(C)(C)O2 (stereo not drawn) | 29 |  | 400 | Concentration (Mus musculus [2]): 0.8 nM/g |
| Cc1c(C)c2c(c(C)c1O)C(CNC(C)C)C(C)(C)O2 (stereo not drawn) |  | 330000 | 1400 | inhibition in vivo at 1 µmol/kg (Mus musculus [9]): 37% |
| CC(=O)Oc1c(C)c(C)c2c(c1C)C(CN1CCN(C)CC1)C(C)(C)O2 (stereo not drawn) | 57 |  |  | IC50 (Rattus norvegicus [6]): Not Active; Concentration (Mus musculus [8]): 7.2 nM/g |
| COC(=O)C1c2c(C)c(O)c(C)c(C)c2OC1(C)C (stereo not drawn) |  |  | 3200 |  |
| Cc1c(C)c2c(c(C)c1O)C(CN(C)C)C(C)(C)O2 (stereo not drawn) |  | 150000 | 700 | inhibition (Mus musculus [10]): inactive |
| Cc1c(C)c2c(c(C)c1O)CCC(C)(CCN(C)C)O2 (stereo not drawn) | 16 | 27000 | 700 |  |
| Cc1c(C)c2c(c(C)c1O)C(C(=O)N1CCN(C)CC1)C(C)(C)O2 (stereo not drawn) |  | 83000 | 12000 |  |
| Cc1c(C)c2c(c(C)c1O)C(CN1CCCCC1)C(C)(C)O2 (stereo not drawn) |  | 90000 | 400 | inhibition in vivo at 1 µmol/kg (Mus musculus [9]): 50% |
| Cc1c(C)c2c(c(C)c1O)C(CN1CCN(C)CC1)C(C)(C)O2 (stereo not drawn) | 63 |  | 450 | Concentration (Mus musculus [2]): 7.5 nM/g; IC50 (Rattus norvegicus [4]): 400 nM; Paraparetic mice (Mus musculus [5]): 30% |
| Cc1c(C)c2c(c(C)c1O)C(C(=O)O)C(C)(C)O2 (stereo not drawn) |  | 67000 | 27000 |  |
| Cc1c(C)c2c(c(C)c1O)C(CN1CCN(CCOCCO)CC1)C(C)(C)O2 (stereo not drawn) |  | 85000 | 1200 | inhibition (Mus musculus [10]): inactive; Concentration (Mus musculus [2]): 1.2 nM/g; Paraparetic mice (Mus musculus [5]): 60% |
| Cc1c(C)c2c(c(C)c1O)C(C[N+](C)(C)C)C(C)(C)O2 (stereo not drawn) |  | 49000 | 3600 |  |
